{"source": "ChEMBL document CHEMBL4390639", "about": "“Design, Synthesis, and Biological Evaluation of Novel Allosteric Protein Disulfide Isomerase Inhibitors” (J Med Chem, 2019)", "key": {"[1]": {"biological_target": "72 kDa type IV collagenase (Homo sapiens) (UniProt P08253)", "sequence (P08253 110-660 limits assumed)": "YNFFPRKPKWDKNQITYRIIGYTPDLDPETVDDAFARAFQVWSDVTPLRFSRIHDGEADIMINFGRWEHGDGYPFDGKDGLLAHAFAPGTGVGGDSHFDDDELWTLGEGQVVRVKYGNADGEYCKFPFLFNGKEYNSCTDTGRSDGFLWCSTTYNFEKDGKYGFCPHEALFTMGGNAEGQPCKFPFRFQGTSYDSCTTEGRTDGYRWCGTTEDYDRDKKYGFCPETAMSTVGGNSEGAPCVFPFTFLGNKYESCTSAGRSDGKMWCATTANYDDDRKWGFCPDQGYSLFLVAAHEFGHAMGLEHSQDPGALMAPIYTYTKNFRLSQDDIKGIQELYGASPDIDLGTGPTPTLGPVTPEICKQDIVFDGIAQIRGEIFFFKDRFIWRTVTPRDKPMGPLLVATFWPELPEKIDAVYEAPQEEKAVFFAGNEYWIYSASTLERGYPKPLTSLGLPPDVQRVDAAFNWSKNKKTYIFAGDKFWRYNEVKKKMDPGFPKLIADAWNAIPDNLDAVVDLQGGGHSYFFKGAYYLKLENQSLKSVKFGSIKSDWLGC", "assay": "Inhibition of MMP2 activity in human U87MG cells at 10 uM […] by gelatin zymographic method", "type": "cell-based"}, "U-87 MG [2]": {"test_system": "U-87 MG", "assay": "Cytotoxicity against human U87MG cells assessed as inhibition of cell proliferation at 10 uM measured after 24 hrs treatment followed by 10 days by colony formation assay relative to control"}, "A 172": {"test_system": "A 172", "assay": "Induction of morphological changes in human A172 cells assessed as vesicle formation at 11 uM measured after 48 hrs by Giemsa-staining based microscopic analysis", "type": "functional, cell-based"}, "U-87 MG [3]": {"test_system": "U-87 MG", "assay": "Up regulation of PIR gene expression in human U87MG cells at 16 uM incubated for 4 hrs followed by bromouridine addition during last 30 mins of incubation by TRIzol-reagent based Bru-Seq analysis relative to control", "type": "functional, U-87MG ATCC", "procedure,_shortened": "(§1)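 U87MG cells exposed to compound or DMSO vehicle for 4 h, with 2 mM bromouridine added for the final 30 min. Total RNA isolated with TRIzol; Bru-labelled nascent RNA captured on anti-BrdU antibody-conjugated magnetic beads and sequenced. Transcript abundance expressed as RPKM relative to DMSO. Experiment performed once.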"}, "U-87 MG [4]": {"test_system": "U-87 MG", "assay": "Down regulation of CSF3 gene expression in human U87MG cells at 16 uM incubated for 4 hrs followed by bromouridine addition during last 30 mins of incubation by TRIzol-reagent based Bru-Seq analysis relative to control", "type": "functional, U-87MG ATCC", "procedure,_shortened": "as §1"}, "U-87 MG [5]": {"test_system": "U-87 MG", "assay": "Down regulation of C8orf4 gene expression in human U87MG cells at 16 uM incubated for 4 hrs followed by bromouridine addition during last 30 mins of incubation by TRIzol-reagent based Bru-Seq analysis relative to control", "type": "functional, U-87MG ATCC", "procedure,_shortened": "as §1"}, "U-87 MG [6]": {"test_system": "U-87 MG", "assay": "Down regulation of KCTD4 gene expression in human U87MG cells at 16 uM incubated for 4 hrs followed by bromouridine addition during last 30 mins of incubation by TRIzol-reagent based Bru-Seq analysis relative to control", "type": "functional, U-87MG ATCC"}, "U-87 MG [7]": {"test_system": "U-87 MG", "assay": "Down regulation of AC124276.2 gene expression in human U87MG cells at 16 uM incubated for 4 hrs followed by bromouridine addition during last 30 mins of incubation by TRIzol-reagent based Bru-Seq analysis relative to control", "type": "functional, U-87MG ATCC"}, "U-87 MG [8]": {"test_system": "U-87 MG", "assay": "Down regulation of LIF gene expression in human U87MG cells at 16 uM incubated for 4 hrs followed by bromouridine addition during last 30 mins of incubation by TRIzol-reagent based Bru-Seq analysis relative to control", "type": "functional, U-87MG ATCC"}, "U-87 MG [9]": {"test_system": "U-87 MG", "assay": "Down regulation of CD83 gene expression in human U87MG cells at 16 uM incubated for 4 hrs followed by bromouridine addition during last 30 mins of incubation by TRIzol-reagent based Bru-Seq analysis relative to control", "type": "functional, U-87MG ATCC"}, "U-87 MG [10]": {"test_system": "U-87 MG", "assay": "Down regulation of KIAA0040 gene expression in human U87MG cells at 16 uM incubated for 4 hrs followed by bromouridine addition during last 30 mins of incubation by TRIzol-reagent based Bru-Seq analysis relative to control", "type": "functional, U-87MG ATCC"}, "U-87 MG [11]": {"test_system": "U-87 MG", "assay": "Down regulation of E2F1 gene expression in human U87MG cells at 16 uM incubated for 4 hrs followed by bromouridine addition during last 30 mins of incubation by TRIzol-reagent based Bru-Seq analysis", "type": "functional, cell-based", "conditions": "U-87MG ATCC"}, "U-87 MG [12]": {"test_system": "U-87 MG", "assay": "Up regulation of TRIB3 gene expression in human U87MG cells at 10 uM incubated for 4 hrs followed by bromouridine addition during last 30 mins of incubation by TRIzol-reagent based Bru-Seq analysis relative to control", "type": "functional, U-87MG ATCC", "procedure,_shortened": "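U87MG cells treated 4 h with test compound (10 or 16 μM, as per line) or DMSO; 2 mM bromouridine added for final 30 min. Total RNA isolated with TRIzol, Bru-labelled nascent RNA captured with anti-BrdU antibody magnetic beads and sequenced; transcript abundance (RPKM) compared with DMSO control. Single experiment.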"}, "U-87 MG [13]": {"test_system": "U-87 MG", "assay": "Up regulation of GCNT3 gene expression in human U87MG cells at 10 uM incubated for 4 hrs followed by bromouridine addition during last 30 mins of incubation by TRIzol-reagent based Bru-Seq analysis relative to control", "type": "functional, U-87MG ATCC", "procedure,_shortened": "as §1"}, "U-87 MG [14]": {"test_system": "U-87 MG", "assay": "Up regulation of HSPA4L gene expression in human U87MG cells at 10 uM incubated for 4 hrs followed by bromouridine addition during last 30 mins of incubation by TRIzol-reagent based Bru-Seq analysis relative to control", "type": "functional, U-87MG ATCC", "procedure,_shortened": "as §1"}, "U-87 MG [15]": {"test_system": "U-87 MG", "assay": "Down regulation of HLA-DQB1 gene expression in human U87MG cells at 10 uM incubated for 4 hrs followed by bromouridine addition during last 30 mins of incubation by TRIzol-reagent based Bru-Seq analysis relative to control", "type": "functional, U-87MG ATCC"}, "U-87 MG [16]": {"test_system": "U-87 MG", "assay": "Down regulation of KCTD4 gene expression in human U87MG cells at 10 uM incubated for 4 hrs followed by bromouridine addition during last 30 mins of incubation by TRIzol-reagent based Bru-Seq analysis relative to control", "type": "functional, U-87MG ATCC"}, "U-87 MG [17]": {"test_system": "U-87 MG", "assay": "Down regulation of FBXO43 gene expression in human U87MG cells at 10 uM incubated for 4 hrs followed by bromouridine addition during last 30 mins of incubation by TRIzol-reagent based Bru-Seq analysis relative to control", "type": "functional, U-87MG ATCC", "procedure,_shortened": "as §1"}, "U-87 MG [18]": {"test_system": "U-87 MG", "assay": "Down regulation of CTHRC1 gene expression in human U87MG cells at 10 uM incubated for 4 hrs followed by bromouridine addition during last 30 mins of incubation by TRIzol-reagent based Bru-Seq analysis relative to control", "type": "functional, U-87MG ATCC"}, "U-87 MG [19]": {"test_system": "U-87 MG", "assay": "Down regulation of NFIA gene expression in human U87MG cells at 10 uM incubated for 4 hrs followed by bromouridine addition during last 30 mins of incubation by TRIzol-reagent based Bru-Seq analysis relative to control", "type": "functional, U-87MG ATCC", "procedure,_shortened": "(§2)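 Nascent transcription (Bru-seq) in U87MG cells: treatment at 10 μM for 4 h, with 2 mM bromouridine added for the final 30 min. Total RNA isolated with TRIzol; Bru-labelled RNA captured using anti-BrdU antibody on magnetic beads, then sequenced. Transcript traces reported as RPKM compared with DMSO-treated cells. Single experiment.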"}, "U-87 MG [20]": {"test_system": "U-87 MG", "assay": "Down regulation of ANKRD36 gene expression in human U87MG cells at 10 uM incubated for 4 hrs followed by bromouridine addition during last 30 mins of incubation by TRIzol-reagent based Bru-Seq analysis relative to control", "type": "functional, U-87MG ATCC"}, "U-87 MG [21]": {"test_system": "U-87 MG", "assay": "Down regulation of E2F8 gene expression in human U87MG cells at 10 uM incubated for 4 hrs followed by bromouridine addition during last 30 mins of incubation by TRIzol-reagent based Bru-Seq analysis relative to control", "type": "functional, U-87MG ATCC"}, "U-87 MG [22]": {"test_system": "U-87 MG", "assay": "Down regulation of FKBP7 gene expression in human U87MG cells at 10 uM incubated for 4 hrs followed by bromouridine addition during last 30 mins of incubation by TRIzol-reagent based Bru-Seq analysis relative to control", "type": "functional, U-87MG ATCC"}, "U-87 MG [23]": {"test_system": "U-87 MG", "assay": "Down regulation of DUT gene expression in human U87MG cells at 10 uM incubated for 4 hrs followed by bromouridine addition during last 30 mins of incubation by TRIzol-reagent based Bru-Seq analysis relative to control", "type": "functional, U-87MG ATCC"}, "U-87 MG [24]": {"test_system": "U-87 MG", "assay": "Down regulation of RAD51 gene expression in human U87MG cells at 10 uM incubated for 4 hrs followed by bromouridine addition during last 30 mins of incubation by TRIzol-reagent based Bru-Seq analysis", "type": "functional, cell-based", "conditions": "U-87MG ATCC", "procedure,_shortened": "as §2"}, "U-87 MG [25]": {"test_system": "U-87 MG", "assay": "Cytotoxicity against human U87MG cells assessed as inhibition of cell proliferation at <IC50 treated for 24 hrs, measured after 10 days by colony formation assay relative to control"}}, "note": "Calls of active or inactive are those of the source. The rule behind the calls is not given here.", "data": [{"compound": "O=C(/C=C/c1ccc(-c2cccnc2)cc1)c1cccc(O)c1", "values": [{"measurement": "inhibition", "setting": "[1]", "value": "Active"}]}, {"compound": "N#Cc1cccc(/C=C/C(=O)c2ccc(O)cc2)c1", "values": [{"measurement": "inhibition at 10 µM", "setting": "U-87 MG [2]", "value": "< 40", "unit": "%"}]}, {"compound": "CCCCCN(CCCCC)S(=O)(=O)c1ccc(C(=O)/C=C/c2cccc(O)c2)cc1", "values": [{"measurement": "Activity", "setting": "A 172", "value": "Active"}]}, {"compound": "COC(=O)c1cccc(/C=C/C(=O)c2cccc(O)c2)c1", "values": [{"measurement": "fold change (FC)", "setting": "U-87 MG [3]", "value": 4.3}, {"measurement": "fold change (FC)", "setting": "U-87 MG [4]", "value": 8.3}, {"measurement": "fold change (FC)", "setting": "U-87 MG [5]", "value": 4.7}, {"measurement": "fold change (FC)", "setting": "U-87 MG [6]", "value": 3}, {"measurement": "fold change (FC)", "setting": "U-87 MG [7]", "value": 2.9}, {"measurement": "fold change (FC)", "setting": "U-87 MG [8]", "value": 2.7}, {"measurement": "fold change (FC)", "setting": "U-87 MG [9]", "value": 2.7}, {"measurement": "fold change (FC)", "setting": "U-87 MG [10]", "value": 2.6}, {"measurement": "Activity", "setting": "U-87 MG [11]", "value": "Active"}]}, {"compound": "CCCCCN(CCCCC)S(=O)(=O)c1ccc(C(=O)/C=C/c2cccc(C#N)c2)cc1", "values": [{"measurement": "fold change (FC)", "setting": "U-87 MG [12]", "value": 34.1}, {"measurement": "fold change (FC)", "setting": "U-87 MG [13]", "value": 10}, {"measurement": "fold change (FC)", "setting": "U-87 MG [14]", "value": 8.6}, {"measurement": "fold change (FC)", "setting": "U-87 MG [15]", "value": 2.9}, {"measurement": "fold change (FC)", "setting": "U-87 MG [16]", "value": 2.8}, {"measurement": "fold change (FC)", "setting": "U-87 MG [17]", "value": 2.7}, {"measurement": "fold change (FC)", "setting": "U-87 MG [18]", "value": 2.4}, {"measurement": "fold change (FC)", "setting": "U-87 MG [19]", "value": 2.4}, {"measurement": "fold change (FC)", "setting": "U-87 MG [20]", "value": 2.4}, {"measurement": "fold change (FC)", "setting": "U-87 MG [21]", "value": 2.4}, {"measurement": "fold change (FC)", "setting": "U-87 MG [22]", "value": 2.4}, {"measurement": "fold change (FC)", "setting": "U-87 MG [23]", "value": 2.3}, {"measurement": "Activity", "setting": "U-87 MG [24]", "value": "Active"}, {"measurement": "inhibition (INH)", "setting": "U-87 MG [25]", "value": ">50", "unit": "%"}]}]}
